This is an account of results in ChEMBL document CHEMBL1135420, “Mode of action of 4-hydroxyphenylpyruvate dioxygenase inhibition by triketone-type inhibitors” (J Med Chem, 2002).

The target of this experiment is 4-hydroxyphenylpyruvate dioxygenase (Sus scrofa, UniProt Q02110). Description: Inhibition of pig liver 4-Hydroxyphenylpyruvate dioxygenase (4-HPPD) enzyme. The essentials: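 Spectrophotometric enol borate assay. Mixture: potassium phosphate/borate buffer (0.42 M H₃BO₃ brought to pH 6.2 with 0.17 M Na₃PO₄), 4-hydroxyphenylpyruvic acid (1.8 mM stock), reduced dichlorophenolindophenol with glutathione, and phenylpyruvate tautomerase. Equilibrated about 15 min at 308 nm, then enzyme added with varying inhibitor concentrations. Absorbance decrease at 308 nm followed for 15 min. IC50 from fit to v_i = v₀/(1+[I]/IC50).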
Sequence of 4-hydroxyphenylpyruvate dioxygenase (Q02110 whole entry): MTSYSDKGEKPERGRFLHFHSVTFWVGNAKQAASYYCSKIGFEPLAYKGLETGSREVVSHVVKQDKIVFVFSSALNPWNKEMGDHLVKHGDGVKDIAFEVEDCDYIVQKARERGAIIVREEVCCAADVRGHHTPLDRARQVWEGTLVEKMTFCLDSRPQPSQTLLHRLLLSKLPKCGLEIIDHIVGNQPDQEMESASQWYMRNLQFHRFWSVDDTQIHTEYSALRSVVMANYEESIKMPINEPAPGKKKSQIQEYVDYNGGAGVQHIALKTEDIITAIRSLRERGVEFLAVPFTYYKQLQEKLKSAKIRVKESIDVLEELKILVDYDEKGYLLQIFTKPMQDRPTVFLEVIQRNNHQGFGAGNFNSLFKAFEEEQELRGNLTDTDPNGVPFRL
In the case of `O=C1CCCC(=O)N1Cc1ccccc1[N+](=O)[O-]`, it took 250 µM to reach half-maximal inhibition (IC50).
For `O=C1CCCC(O)=C1Cc1ccccc1[N+](=O)[O-]` the value was 126 µM; for `COC1=C(C(=O)c2ccccc2[N+](=O)[O-])C(=O)CCC1`, 52 µM; for `O=C1CCCC(=O)C1=C(NO)c1ccccc1[N+](=O)[O-]`, 50 µM.
With `O=C1CCCC(Cl)=C1C(=O)c1ccccc1[N+](=O)[O-]` the figure was 64 µM.
For `O=C1CCCC/C1=C(/O)c1ccccc1[N+](=O)[O-]` the value was 0.7 µM.
Turning to `O=C1CCCC(=O)C1=C(O)c1ccccc1[N+](=O)[O-]`, the IC50 was 0.16 µM. This IC50 lies about 4.4-fold lower than the previous one.
With `O=C1CCCC(=O)N1C(=O)c1ccccc1[N+](=O)[O-]` the figure was 60 µM; with `O=C1CCC=C(Cl)/C1=C(/O)c1ccccc1[N+](=O)[O-]`, 0.53 µM.

Broadly, the IC50 is the midpoint of a concentration-inhibition curve. Low values mean higher potency, high ones lower potency.
